Test results published in ChEMBL document CHEMBL1143412, “RSV604, a novel inhibitor of respiratory syncytial virus replication” (Antimicrob Agents Chemother, 2007).
Calls of active or inactive are those of the source. The calls are words filed in the database; no cut-off is given here.

Columns and labels:
[1] = tested on: Respiratory syncytial virus; experiment: Antiviral activity against plaque picked RSV604-resistant RSV RSS from passage 2 in human Hep2 cells by plaque reduction assay; type: functional, organism-based; conditions: HEp-2
Summary of the method: (§1)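 HEp-2 monolayers in six-well plates infected with 0.2 ml of 500 PFU/ml virus. After 2 h, overlaid with DMEM, 2% FBS, 0.6% agarose plus compound dilution series. Incubated 5 days, formaldehyde-fixed, plaques stained with methylene blue or immunostained and counted. Activity expressed as percent of plaques in untreated infected wells.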

[2] = tested on: Respiratory syncytial virus; experiment: Antiviral activity against RSV RSS infected human Hep2 cells assessed as reduction of viral antigen synthesis after 3 days by ELISA; type: functional, organism-based; conditions: HEp-2, 72 h
Summary of the method: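 HEp-2 cells seeded at 5 × 10³ per well in DMEM/10% FBS for 24 h, infected with RSV RSS at MOI about 0.02, serial compound dilutions for 3 days. Cells fixed and permeabilised in methanol-acetone, blocked in milk-Tween. Probed with mouse anti-RSV monoclonal then HRP anti-mouse. Developed with o-phenylenediamine/H2O2, absorbance […].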

[3] = tested on: Respiratory syncytial virus; experiment: Antiviral activity against RSV RSS infected human Hep2 cells after 5 days by plaque reduction assay; type: functional, organism-based; conditions: HEp-2, 120 h; summary of the method: as §1
[4] = tested on: Respiratory syncytial virus; experiment: Antiviral activity against RSV B infected human Hep2 cells after 5 days by plaque reduction assay; type: functional, organism-based; conditions: HEp-2, 120 h; summary of the method: as §1
[5] = tested on: Respiratory syncytial virus; experiment: Antiviral activity against RSV A2 infected human Hep2 cells after 5 days by plaque reduction assay; type: functional, organism-based; conditions: A2, HEp-2, 120 h; summary of the method: as §1
[6] = tested on: Respiratory syncytial virus; experiment: Antiviral activity against DMSO-passaged wild type RSV RSS infected human Hep2 cells by plaque reduction assay; type: functional, organism-based; conditions: HEp-2; summary of the method: as §1
[7] = tested on: Respiratory syncytial virus; experiment: Antiviral activity against RSV RSS infected human Hep2 cells assessed as inhibition of virus-induced cell death after 6 days by XTT assay; type: functional, organism-based; conditions: HEp-2, 144 h
Summary of the method: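 HEp-2 cells seeded at 4 × 10³ per well in DMEM with 10% FBS, infected next day with RSV RSS dosed to give about 80% cytopathic effect by day 6. Serial compound dilutions (top 10 μM, 0.5% DMSO) present throughout. Viability read by XTT reduction after 6 days. EC50 taken as 50% reduction in virus-induced cell death.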

[8] = tested on: Respiratory syncytial virus; experiment: Antiviral activity against RSV Long infected human Hep2 cells after 5 days by plaque reduction assay; type: functional, organism-based; conditions: HEp-2, 120 h; summary of the method: as §1
[9] = tested on: Respiratory syncytial virus; experiment: Drug resistance, ratio of EC50 for plaque picked RSV604-resistant RSV RSS from passage 2 to EC50 for DMSO-passaged wild type RSV RSS; type: functional
[10] = Cytotoxicity against recombinant RSV expressing GFP infected HAE cells at 20 uM for 7 days; type: cell-based; conditions: human, 168 h
Summary of the method: (§2)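 Differentiated human airway epithelial cultures exposed to 20 μM compound for 7 days. Scored for gross cytotoxicity, leakage of basolateral fluid to the apical surface, and cilium beat frequency.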

[11] = tested on: Respiratory syncytial virus; experiment: Antiviral activity against RSV A isolates infected human Hep2 cells after 5 days by plaque reduction assay; type: functional, organism-based; conditions: HEp-2, 120 h; summary of the method: as §1
[12] = tested on: Respiratory syncytial virus; experiment: Drug resistance, ratio of EC50 for RSV RSS with N protein I129L plus L139I mutant mutation to EC50 for wild type RSV RSS; type: functional
[13] = tested on: Respiratory syncytial virus; experiment: Antiviral activity against RSV RSS with N protein L139I mutation in human Hep2 cells after 5 days by plaque reduction assay; type: functional, organism-based; conditions: HEp-2, 120 h; summary of the method: as §1
[14] = tested on: Respiratory syncytial virus; experiment: Antiviral activity against recombinant RSV expressing GFP infected HAE cells assessed as inhibition of viral replication at 2 uM by fluorescence microscopy; type: functional, organism-based
[15] = tested on: Respiratory syncytial virus; experiment: Antiviral activity against RSV RSS with N protein I129L plus L139I mutant mutation in human Hep2 cells after 5 days by plaque reduction assay; type: functional, organism-based; conditions: HEp-2, 120 h; summary of the method: as §1
[16] = tested on: Respiratory syncytial virus; experiment: Drug resistance, ratio of EC50 for RSV RSS with N protein L139I mutation to EC50 for wild type RSV RSS; type: functional
Bovine orthopneumovirus = experiment: Antiviral activity against bovine RSV snook infected human Hep2 cells after 5 days by plaque reduction assay; type: functional, organism-based, Bovine respiratory syncytial virus; conditions: HEp-2, 120 h; summary of the method: as §1
[17] = tested on: Respiratory syncytial virus; experiment: Antiviral activity against recombinant RSV expressing GFP infected HAE cells assessed as inhibition of viral replication at 20 uM by fluorescence microscopy; type: functional, organism-based
[18] = tested on: Respiratory syncytial virus; experiment: Antiviral activity against recombinant RSV expressing GFP infected HAE cells assessed as inhibition of viral replication at 1 uM by fluorescence microscopy; type: functional, organism-based
[19] = tested on: Respiratory syncytial virus; experiment: Antiviral activity against recombinant RSV expressing GFP infected HAE cells assessed as lack of viral replication-dependent green fluorescence level at 2 uM by fluorescence microscopy; type: functional, organism-based
Metapneumovirus = experiment: Antiviral activity against human Metapneumovirus infected human Hep2 cells after 5 days by plaque reduction assay; type: functional, organism-based; conditions: HEp-2, 120 h; summary of the method: as §1
[20] = Cytotoxicity against RSV RSS infected human Hep2 cells after 6 days by XTT assay; type: cell-based, HEp-2
[21] = tested on: Respiratory syncytial virus; experiment: Drug resistance, ratio of EC50 for RSV RSS M2 mutant to EC50 for wild type RSV RSS; type: functional
[22] = tested on: Respiratory syncytial virus; experiment: Antiviral activity against recombinant RSV expressing GFP infected HAE cells assessed as inhibition of viral replication at 10 uM by fluorescence microscopy; type: functional, organism-based
[23] = Toxicity in recombinant RSV expressing GFP infected HAE cells assessed as leakage of basolateral fluid to apical surface at 20 uM for 7 days; conditions: human, 168 h; summary of the method: as §2
[24] = Toxicity in recombinant RSV expressing GFP infected HAE cells assessed as alteration of cilium beat frequency at 20 uM for 7 days; conditions: human, 168 h; summary of the method: as §2
[25] = tested on: Respiratory syncytial virus; experiment: Antiviral activity against recombinant RSV expressing GFP infected HAE cells assessed as lack of viral replication-dependent green fluorescence level at 20 uM by fluorescence microscopy; type: functional, organism-based
[26] = tested on: Respiratory syncytial virus; experiment: Drug resistance, ratio of EC50 for RSV RSS with N protein N105D mutation to EC50 for wild type RSV RSS; type: functional
[27] = tested on: Respiratory syncytial virus; experiment: Antiviral activity against RSV RSS M2 mutant infected human Hep2 cells after 5 days by plaque reduction assay; type: functional, organism-based; conditions: HEp-2, 120 h; summary of the method: as §1
[28] = tested on: Respiratory syncytial virus; experiment: Antiviral activity against 0.02 MOI RSV RSS infected human Hep2 cells assessed as inhibition of virus-induced cell death after 6 days by XTT assay; type: functional, organism-based; conditions: HEp-2, 144 h
[29] = tested on: Respiratory syncytial virus; experiment: Antiviral activity against 1.5 MOI RSV RSS infected human Hep2 cells assessed as inhibition of virus-induced cell death after 6 days by XTT assay; type: functional, organism-based; conditions: HEp-2, 144 h
[30] = tested on: Pneumonia virus of mice 15; experiment: Antiviral activity against Pneumonia virus of mice 15 infected human Hep2 cells after 5 days by plaque reduction assay; type: functional, organism-based; conditions: murine pneumonia virus, HEp-2, 120 h; summary of the method: as §1
[31] = tested on: Respiratory syncytial virus; experiment: Antiviral activity against plaque picked A-33903-resistant RSV RSS from passage 2 in human Hep2 cells by plaque reduction assay; type: functional, organism-based; conditions: HEp-2; summary of the method: as §1
[32] = tested on: Respiratory syncytial virus; experiment: Antiviral activity against recombinant RSV expressing GFP infected HAE cells assessed as lack of viral replication-dependent green fluorescence level at 10 uM by fluorescence microscopy; type: functional, organism-based
[33] = tested on: Respiratory syncytial virus; experiment: Antiviral activity against RSV B isolates infected human Hep2 cells after 5 days by plaque reduction assay; type: functional, organism-based; conditions: HEp-2, 120 h; summary of the method: as §1
[34] = tested on: Respiratory syncytial virus; experiment: Drug resistance, ratio of EC50 for plaque picked A-33903-resistant RSV RSS from passage 2 to EC50 for DMSO-passaged wild type RSV RSS; type: functional
Human respirovirus 1 = experiment: Antiviral activity against Parainfluenza virus type 1 infected human Hep2 cells after 5 days by plaque reduction assay; type: functional, organism-based; conditions: Human respirovirus 1, HEp-2, 120 h; summary of the method: as §1
[35] = tested on: Respiratory syncytial virus; experiment: Antiviral activity against RSV RSS with N protein N105D mutation in human Hep2 cells after 5 days by plaque reduction assay; type: functional, organism-based; conditions: HEp-2, 120 h; summary of the method: as §1
[36] = tested on: Respiratory syncytial virus; experiment: Antiviral activity against RSV infected human Hep2 cells assessed as reduction of plaque formation pretreated 2 hrs before viral infection; type: functional, organism-based; conditions: HEp-2
Summary of the method: (§3)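 Plaque reduction in HEp-2 cells with compound added either 2 h before infection or 6 h after. Duplicate wells per dilution. Percent plaque reduction calculated against compound-free infected wells. Four independent experiments.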

[37] = Therapeutic index, CC50 for human Hep2 cells to EC50 for RSV RSS; type: cell-based, HEp-2; conditions: read-out: Ratio CC50/EC50
Summary of the method: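 Ratio of CC50 from uninfected HEp-2 XTT control plates to EC50 from RSV RSS-infected XTT plates, both read after 6 days.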

[38] = tested on: Respiratory syncytial virus; experiment: Antiviral activity against RSV RSS with N protein […] mutation in human Hep2 cells after 5 days by plaque reduction assay; type: functional, organism-based; conditions: HEp-2, 120 h; summary of the method: as §1
[39] = tested on: Respiratory syncytial virus; experiment: Antiviral activity against RSV infected human Hep2 cells assessed as reduction of plaque formation treated 6 hrs after viral infection; type: functional, organism-based; conditions: HEp-2; summary of the method: as §3
Human respirovirus 3 = experiment: Antiviral activity against Parainfluenza virus type 3 infected human Hep2 cells after 5 days by plaque reduction assay; type: functional, organism-based; conditions: Human respirovirus 3, HEp-2, 120 h; summary of the method: as §1

## NC(=O)c1ncn([C@@H]2O[C@H](CO)[C@@H](O)[C@H]2O)n1 [RIBAVIRIN]
[1]
  EC50: 17.6 µM
[2]
  EC50: 25.3 µM
[3]
  EC50: 13.3 µM
[4]
  EC50: 29 µM
[5]
  EC50: 19 µM
[6]
  EC50: 20.7 µM
[7]
  EC50: 11.5 µM
[8]
  EC50: 16.8 µM
[9]
  fold change (FC): 0.85

## O=C(Nc1ccccc1F)N[C@H]1N=C(c2ccccc2)c2ccccc2NC1=O [RSV-604]
[10]
  Activity: Not Active
[11]
  EC50: 0.8 µM
[12]
  fold change (FC): >20
[13]
  EC50: 6.7 µM
[14]
  Activity: Active
[1]
  EC50: 30.4 µM
[15]
  EC50: > 20 µM
[16]
  fold change (FC): 7
Bovine orthopneumovirus
  EC50: 0.3 µM
[17]
  Activity: Active
[18]
  Activity: Active
[19]
  Activity: Active
Metapneumovirus
  EC50: > 50 µM
[2]
  EC50: 1.7 µM
[3]
  EC50: 0.9 µM
[20]
  CC50 at 144 h: > 50 µM
[21]
  fold change (FC): 1.2
[22]
  Activity: Active
[23]
  Activity: Not Active
[24]
  Activity: Not Active
[4]
  EC50: 0.6 µM
[5]
  EC50: 0.5 µM
[25]
  Activity: Active
[26]
  fold change (FC): 5
[27]
  EC50: 1.14 µM
[28]
  EC50: 1.4 µM
[6]
  EC50: 0.6 µM
[29]
  EC50: 2.55 µM
[30]
  EC50: > 50 µM
[31]
  EC50: 2.7 µM
[7]
  EC50: 0.86 µM
[32]
  Activity: Active
[33]
  EC50: 0.8 µM
[8]
  EC50: 0.8 µM
[34]
  fold change (FC): 3.9
Human respirovirus 1
  EC50: > 50 µM
[9]
  fold change (FC): 50.7
[35]
  EC50: 4.78 µM
[36]
  Activity: Active
[37]
  selectivity ratio: > 58
[38]
  EC50: 6.03 µM
[39]
  Activity: Active
Human respirovirus 3
  EC50: > 50 µM
